LYPLA2 counter: blocks human lysophospholipase 2, a PME1 counter-screen; inhibition, % at 5.9 µM; AID 2177; recombinant LYPLA2, FP-Rh probe fluorescence polarization; hit rate 0.38% among 320,000; O95372;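 active means inhibition above the screen-wide mean plus 3 SD, limit set per campaign, cut at about 26% in these data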;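 further: 0% = LYPLA2 with DMSO and 100% = wells lacking LYPLA2 enzyme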
Target sequence (O95372 whole entry, looked up): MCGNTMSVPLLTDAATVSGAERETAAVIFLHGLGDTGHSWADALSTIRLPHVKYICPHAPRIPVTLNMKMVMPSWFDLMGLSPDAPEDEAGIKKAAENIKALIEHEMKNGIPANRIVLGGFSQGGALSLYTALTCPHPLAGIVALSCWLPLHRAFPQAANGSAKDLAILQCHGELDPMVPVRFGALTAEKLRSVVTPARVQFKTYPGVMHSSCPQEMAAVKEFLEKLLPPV
proCasp3 act: activates human procaspase-3. P42574. activation, % at 8.5 µM. hit rate 0.11% among 330,000. AID 463141. recombinant procaspase-3 D3A, Ac-DEVD-pNA absorbance 405 nm;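 active means activation above the mean of all tested compounds plus 3 SD, cut at about 21% in these data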;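 further: 0% = DMSO alone and 100% = DMSO wells spiked with extra 5 µM PC-3 D3A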
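Assay system – Procaspase-3 D3A mutant, all three cleavage aspartates alanine · Controls – DMSO-only low control, 5 µM PC-3 D3A high control · Schedule – 1 h compound preincubation, 2 h substrate hydrolysis at 25 °C · Signal – 405 nm absorbance of p-nitroaniline, reads at 0 and 120 min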
LYPLA1 counter: blocks human lysophospholipase 1, a PME1 counter-screen; recombinant LYPLA1, FP-Rh probe fluorescence polarization; inhibition, % at 5.9 µM; hit rate 0.16% among 320,000; AID 2174;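 active means inhibition above the mean of all tested compounds plus 3 SD, set per campaign, cut at about 14% in these data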;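 further: inhibitors block serine hydrolase probe labeling of LYPLA1 so polarization falls; 0% = enzyme with DMSO and 100% = wells lacking LYPLA1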
Target sequence (O75608 whole entry, looked up): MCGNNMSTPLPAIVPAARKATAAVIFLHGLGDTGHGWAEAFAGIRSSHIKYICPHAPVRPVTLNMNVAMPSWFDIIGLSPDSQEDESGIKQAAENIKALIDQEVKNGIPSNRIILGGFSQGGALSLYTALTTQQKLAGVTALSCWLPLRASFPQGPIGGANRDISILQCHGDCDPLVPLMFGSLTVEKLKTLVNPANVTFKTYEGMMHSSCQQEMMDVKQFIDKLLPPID
PME-1 primary: PME-1 (human) inhibition; AID 2130; Q9Y570; recombinant PME-1, FP-Rh probe fluorescence polarization; inhibition, % at 5.9 µM; hit rate 0.53% among 320,000;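 active means inhibition above the campaign mean of all compounds plus 3 SD, cut at about 26% in these data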;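 further: competitive labeling of PME-1 active site by serine hydrolase directed probe; 0% = PME-1 with DMSO and 100% = wells lacking PME-1 enzyme; inhibitors block probe labeling so polarization falls and inhibition rises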
procasp7 counter: counter-screen: procaspase-7 (human) activation | hit rate 0.093% among 330,000 | activation, % at 8.5 µM | recombinant procaspase-7, Ac-DEVD-pNA absorbance 405 nm; D23A/D198A/D206A triple mutant, cannot self-cleave; scale: DMSO 0, 5 µM enzyme 100 | AID 463210 | P55210;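 active means percent activation above the screen-wide mean plus 3 SD, cut at about 25% in these data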
Target sequence (P55210 whole entry D23A/D198A/D206A): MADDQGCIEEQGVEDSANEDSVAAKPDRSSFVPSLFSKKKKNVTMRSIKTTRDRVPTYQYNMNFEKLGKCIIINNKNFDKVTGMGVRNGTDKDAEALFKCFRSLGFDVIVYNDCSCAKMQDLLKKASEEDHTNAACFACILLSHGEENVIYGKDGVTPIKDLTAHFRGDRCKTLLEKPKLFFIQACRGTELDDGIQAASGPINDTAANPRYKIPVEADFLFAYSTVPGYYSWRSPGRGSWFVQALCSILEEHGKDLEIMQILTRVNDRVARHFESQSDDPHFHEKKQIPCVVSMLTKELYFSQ
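Assay system: Uncleavable procaspase-7 mutant enzyme / Input: 2 µM procaspase-7 mutant as dispensed / Dosing: single nominal 8.5 µM compound dose, 0.8% DMSO final / Timing: 1 h enzyme–compound preincubation and 2 h substrate reaction, both 25 °C / Detection: p-Nitroaniline absorbance at 405 nm, read at 0 and 120 min / Replication: singlicate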
Fam108B counter: Fam108B inhibition, counter-screen for RBBP9 inhibitors; recombinant Fam108B, FP-Rh probe fluorescence polarization; AID 1947; inhibition, % at 9.51 µM; hit rate 0.33% among 300,000;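 active means inhibition above the screen mean inhibition plus 3 SD, computed separately per campaign, cut at about 18% in these data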;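 further: inhibitors lower polarization as less probe binds the enzyme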
procasp7 triplic: counter-screen for procaspase-3 activators: activators of human procaspase-7; shares compounds with proCasp3 act; recombinant procaspase-7, Ac-DEVD-pNA absorbance; asp23/198/206-to-Ala mutant, cannot self-cleave; activation, % at 8.5 µM; 210 tested, under 10 active; AID 488941;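 active means mean activation above a set limit taken from an earlier procaspase-7 screen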;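 further: 0% = DMSO wells and 100% = DMSO plus 5 µM procaspase-7 enzyme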
proCasp3 confirm: procaspase-3 (human) activation, confirmed. shares compounds with proCasp3 act. recombinant PC-3 D3A, Ac-DEVD-pNA absorbance 405 nm; 100% is higher-enzyme control. activation, % at 8.5 µM. hit rate 10% among 210;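 active means mean activation above a set limit carried over from the earlier primary screen, cut at about 22% in these data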
* marks the source's active call; other numbers are inactive results; . = not tested or not shown. Only some compounds are listed: those with a hit (about 1% of all), similar ones and a draw of the others.

SMILES | LYPLA2 counter | proCasp3 act | LYPLA1 counter | PME-1 primary | procasp7 counter | Fam108B counter | procasp7 triplic | proCasp3 confirm
O=c1oc(-c2ccccc2[N+](=O)[O-])nc2ccccc12 | -2.4 | 1.8 | -7.5 | 0.4 | 1.2 | 5.9 | . | .
CCCCOn1c(C)c(C(=O)OCC)c2c3nonc3ccc21 | 1.1 | 24.3* | -1.8 | 3.8 | 21.6 | -0.7 | 13.4 | 25.2*
Cc1cc(C#N)c(C)c(SCc2[nH]nc3c2C(c2ccccc2)C(C#N)=C(N)O3)n1 (stereo not given) | 5.3 | -7.0 | -4.9 | 13.9 | -3.1 | -1.0 | . | .
O=C(NCc1cccs1)C1CCC(=O)N(Cc2cccc(C(F)(F)F)c2)C1 (stereo not given) | -2.6 | 41.8* | -1.8 | 11.5 | -6.0 | 2.2 | 2.1 | 2.1
O=C(NCCc1ccccc1)C(=O)NCC1CCNCC1 | 6.4 | -8.2 | -0.1 | 3.5 | 3.6 | 4.4 | . | .
O=C(CN1C(=O)c2cccc3cccc1c23)NCc1ccc2c(c1)OCO2 | -3.7 | 29.1* | 0.2 | 6.1 | 2.4 | 2.7 | 2.1 | 1.7
COc1ccc(/C=C/C(=O)OCC(=O)NCCc2ccccc2)c(OC)c1 | . | 1.3 | . | . | 5.7 | . | . | .
O=C1CN(C(=O)c2cccc(F)c2)C(c2ccc(F)cc2)c2cc(F)ccc2N1 (stereo not given) | -2.0 | -5.3 | 0.8 | 17.3 | -0.4 | -2.0 | . | .
Cc1ccccc1CSCC(=O)Nc1ccccc1Br | 2.1 | -2.1 | -3.0 | 2.7 | 2.5 | -3.6 | . | .
O=C(COC(=O)C1CCC(=O)N1)Nc1ccccc1OC(F)F (stereo not given) | . | 0.5 | . | . | -2.6 | . | . | .
O=C1[C@@H]2Cc3c([nH]c4ccccc34)CN2C(=O)CN1CCO | 6.0 | 6.0 | 1.5 | 1.0 | -1.3 | -1.4 | . | .
CCOC(=O)CC(=O)CSc1nc2sc(C)cc2c(=O)n1Cc1ccco1 | 3.4 | 59.1* | -0.1 | 8.9 | 0.0 | 1.7 | -2.2 | -0.7
Cc1ccc(NC(=O)CSc2nnc(-c3cccnc3)o2)c(C)c1 | 4.3 | 23.3* | 0.6 | 4.5 | 1.8 | -0.8 | -17.3 | -5.3
O=C(CCNS(=O)(=O)c1cccc2nsnc12)N1CC(=O)N(CCc2ccccc2)C(=O)C1 | 1.4 | 23.8* | -4.2 | -2.8 | 10.8 | -2.7 | 2.0 | 4.6
CCOC(=O)c1ccc(N/C=C/C(=O)c2ccc(OC)c(OC)c2)cc1 | 2.0 | 25.4* | -2.2 | 1.3 | 1.3 | 1.0 | -6.3 | 5.4
COC(C)c1oc2c(C)c3oc(=O)cc(C)c3cc2c1C (stereo not given) | 1.3 | 5.8 | -3.4 | -8.1 | 3.5 | 0.5 | . | .
COc1ccc(N2CCN(C(=O)CC34CC5CC(CC(C5)C3)C4)CC2)c([N+](=O)[O-])c1 | -0.1 | 21.7* | -0.3 | -1.4 | -3.0 | 8.0 | 2.0 | 3.7
CCOC(=O)c1cc(-c2ccc(/C=N\n3cnnc3)o2)ccc1Cl | 4.9 | 28.7* | -0.2 | -0.6 | 24.8 | -3.9 | 0.8 | 1.9
CCn1c(CSc2ncn[nH]2)nc2cc(C(=O)O)ccc21 | 10.5 | 7.8 | 4.2 | 3.3 | 10.5 | 6.8 | . | .
CNC(=S)NNC(=O)c1oc2nc(-c3ccccc3)cc(C)c2c1N | 7.1 | -11.0 | -2.1 | -3.8 | -11.0 | 0.2 | . | .
CC1CCCCC1NC(=O)c1cc(S(=O)(=O)N2CCOCC2)ccc1Cl (stereo not given) | . | 5.7 | . | . | -7.1 | . | . | .
CCCc1ccc(OCc2ccc(C(=O)N3CCSCC3)o2)cc1 | 10.2 | 21.9* | -1.4 | -2.0 | -1.2 | -2.2 | 4.7 | 4.0
CCN1CCN(c2cc(N3CCN(C(=O)c4ccco4)CC3)c3c4c(onc24)-c2ccccc2C3=O)CC1 | 7.5 | 1.4 | 11.1 | 1.9 | -11.1 | -28.4 | . | .
Cc1ccc(/C=C2/N=C(c3ccccc3)NNC2=O)cc1 | 0.4 | -7.6 | 0.3 | -3.6 | -14.2 | -1.2 | . | .
N=c1sccn1CC(=O)Nc1cc(S(=O)(=O)N2CCCC2)ccc1Cl | -7.0 | 7.8 | 0.2 | 4.1 | -0.2 | -0.6 | . | .
SMILES | LYPLA2 counter | proCasp3 act | LYPLA1 counter | PME-1 primary | procasp7 counter | Fam108B counter | procasp7 triplic | proCasp3 confirm
CC1(C)Cc2c(c(N3CCCC3)nc3sc(C(=O)Nc4ccccc4)c(N)c23)CO1 | 9.5 | 22.9* | 2.3 | 23.9 | 3.1 | 1.6 | 39.3* | 67.7*
CC(C)c1ccc(-n2nc3ccc(N)cc3n2)cc1 | 4.6 | 30.6* | 0.4 | 1.5 | 22.9 | 7.9 | -18.1 | 2.6
CCn1c(=N)c(S(=O)(=O)c2ccccc2)cc2c(=O)n3ccccc3nc21 | -4.9 | -25.7 | -4.6 | 6.1 | -28.1 | -3.0 | . | .
COc1cc(OC)c(OC)cc1/C=N/NC(=O)c1ccc2nc[nH]c2c1 | 2.1 | 3.0 | -1.8 | -3.9 | 1.0 | -1.8 | . | .
Cc1ccc(S(=O)(=O)N2CCN(C(=O)CSc3ncn[nH]3)CC2)c(C)c1 | -3.0 | 0.9 | 1.9 | -6.2 | -6.8 | 2.2 | . | .
Cc1nc(-c2ccc(S(=O)(=O)Oc3ccccc3Cl)s2)cs1 | -6.1 | -4.0 | -5.4 | -2.6 | 3.0 | -9.9 | . | .
CC(=O)NCCc1nc2ccccc2n1Cc1ccc(C)cc1 | -4.9 | 29.1* | -1.4 | -4.3 | 1.6 | 1.3 | 1.5 | 7.8
CCn1c(SC(C)C(=O)NCC2CCCO2)nc2ccccc21 (stereo not given) | 6.6 | 39.2* | 1.5 | -4.6 | -3.3 | . | 2.0 | 3.8
N#Cc1ccc(/C=C\c2nccc3c2[nH]c2ccccc23)cc1 | -25.3 | 48.0* | -16.4 | -24.8 | 0.7 | 8.0 | -20.9 | -14.4
CCN1CCN(c2ncnc3c2sc(=S)n3-c2ccccc2)CC1 | 1.6 | 22.7* | 3.7 | 0.9 | 6.2 | -0.6 | 1.8 | 4.1
COc1ccccc1Nc1nc2c(C)cccc2cc1C#N | 3.2 | 39.8* | -3.4 | -0.6 | 18.0 | 0.7 | 79.9* | 93.9*
COc1ccc([C@H]2CC(=O)C=C(c3cccc(OC)c3)C2)cc1 | 3.1 | 1.1 | -2.9 | 7.0 | 5.6 | . | . | .
CCCCn1c(N)c(N(Cc2ccccc2OC)C(=O)C(C)Oc2ccc(Cl)cc2)c(=O)[nH]c1=O (stereo not given) | 3.9 | 6.9 | 4.6 | 1.6 | 7.9 | 1.5 | . | .

Screening data deposited in PubChem BioAssay by The Scripps Research Institute Molecular Screening Center.
